Source: ChEMBL document CHEMBL4840318, “The Total Chemical Synthesis and Biological Evaluation of the Cationic Antimicrobial Peptides, Laterocidine and Brevicidine” (2021)
≈ marks a conversion by molar mass, not a printed value. Positions of bridges follow the written chain, without caps; N, C: chain ends. Non-standard residues stand in square brackets, D forms with d. Residues, ends and D or L forms follow the SMILES beside them. ξ: configuration not given here. *: point of attachment. Octanoyl(7-Me) = CC(C)CCCCCC(=O)*; Hexanoyl(4ξ-Me) = CCC(C)CCC(=O)*; dOrn = NCCC[C@@H](N)C(=O)O; X1 = CC[C@H](C)CCCCC(=O)*; Orn = NCCC[C@H](N)C(=O)O; Dab = NCC[C@H](N)C(=O)O

Columns and labels:
Assay type in all cases: functional
Escherichia coli [1] = test: Antibacterial activity against Escherichia coli ATCC 25922 assessed as inhibition of bacterial growth incubated for 18 hrs by CLSI protocol based method
Outline: (§1)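 CLSI broth microdilution in cation-adjusted Mueller Hinton broth, in polypropylene plates. Bacteria were grown at 37 °C with shaking (200 rpm) for 8 h, then diluted into fresh medium and added to the wells. Compounds were tested as twofold dilutions from 64 to 0.25 μM (final), in triplicate, with growth and sterility controls. Plates were incubated at 37 °C with shaking. MIC is the lowest concentration with no growth, consistent across three biological replicates.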

Staphylococcus aureus [2] = test: Antibacterial activity against Staphylococcus aureus ATCC 29213 assessed as inhibition of bacterial growth incubated for 18 hrs by CLSI protocol based method; outline: as §1
Escherichia coli [3] = test: Antibacterial activity against Escherichia coli ATCC 25922 assessed as inhibition of bacterial growth incubated for 24 hrs by multiplate photometer method
Staphylococcus aureus [4] = test: Antibacterial activity against methicillin-resistant Staphylococcus aureus assessed as inhibition of bacterial growth incubated for 24 hrs by multiplate photometer method

SMILES	MIC (Escherichia coli [1]) [µg/mL]	MIC (Staphylococcus aureus [2]) [µg/mL]	MIC (Escherichia coli [3]) [µg/mL]	MIC (Staphylococcus aureus [4]) [µg/mL]
CC[C@H](C)CCCCC(=O)N[C@@H](CCN)C(=O)N[C@H](C(=O)N[C@@H](CCN)C(=O)N[C@H]1CCNC(=O)[C@H]([C@@H](C)O)NC(=O)[C@H](CCN)NC(=O)[C@H](CCN)NC(=O)[C@H](CC(C)C)NC(=O)[C@@H](Cc2ccccc2)NC(=O)[C@H](CCN)NC1=O)[C@@H](C)O (X1-[Dab]T[Dab][Dab][Dab][dF]L[Dab][Dab]T; lactam 4-C)	0.3 (≈ 0.249 µM)	> 64	1 (≈ 0.831 µM)	32 (≈ 26.6 µM)
CCC(C)CCC(=O)N[C@H](CC(N)=O)C(=O)N[C@H](Cc1ccc(O)cc1)C(=O)N[C@H](Cc1c[nH]c2ccccc12)C(=O)N[C@H](CCCN)C(=O)N[C@@H](CCCN)C(=O)NCC(=O)N[C@H](CCCN)C(=O)N[C@@H](Cc1c[nH]c2ccccc12)C(=O)N[C@@H]1C(=O)N[C@@H]([C@@H](C)CC)C(=O)NCC(=O)N[C@@H](CO)C(=O)O[C@@H]1C (some centres undefined) ({Hexanoyl(4ξ-Me)}-[dN][dY][dW][dOrn][Orn]G[dOrn]WTIGS; ester 9-C)	2 (≈ 1.32 µM)	> 64	2 (≈ 1.32 µM)	> 64
CC[C@H](C)[C@@H]1NC(=O)[C@@H](NC(=O)[C@H](Cc2c[nH]c3ccccc23)NC(=O)[C@@H](CCCN)NC(=O)CNC(=O)[C@H](CCCN)NC(=O)[C@@H](CCCN)NC(=O)[C@@H](Cc2c[nH]c3ccccc23)NC(=O)[C@@H](Cc2ccc(O)cc2)NC(=O)[C@@H](CO)NC(=O)CCCCCC(C)C)[C@@H](C)OC(=O)CNC(=O)CNC(=O)[C@H](CC(N)=O)NC1=O ({Octanoyl(7-Me)}-[dS][dY][dW][dOrn][Orn]G[dOrn]WTINGG; ester 9-C)	0.25 (≈ 0.156 µM)	> 64	2 (≈ 1.25 µM)	> 64
CC1(C)S[C@@H]2[C@H](NC(=O)[C@H](N)c3ccc(O)cc3)C(=O)N2[C@H]1C(=O)O [AMOXICILLIN]	6 (≈ 16.4 µM)	3 (≈ 8.21 µM)		
